Key:
[1] = biological target: T1, Glycine receptor subunit alpha-1 (Rattus norvegicus, UniProt P07727); assay: Inhibitory concentration required to inhibit [3H]strychnine binding to […]
T1 sequence (P07727 whole entry): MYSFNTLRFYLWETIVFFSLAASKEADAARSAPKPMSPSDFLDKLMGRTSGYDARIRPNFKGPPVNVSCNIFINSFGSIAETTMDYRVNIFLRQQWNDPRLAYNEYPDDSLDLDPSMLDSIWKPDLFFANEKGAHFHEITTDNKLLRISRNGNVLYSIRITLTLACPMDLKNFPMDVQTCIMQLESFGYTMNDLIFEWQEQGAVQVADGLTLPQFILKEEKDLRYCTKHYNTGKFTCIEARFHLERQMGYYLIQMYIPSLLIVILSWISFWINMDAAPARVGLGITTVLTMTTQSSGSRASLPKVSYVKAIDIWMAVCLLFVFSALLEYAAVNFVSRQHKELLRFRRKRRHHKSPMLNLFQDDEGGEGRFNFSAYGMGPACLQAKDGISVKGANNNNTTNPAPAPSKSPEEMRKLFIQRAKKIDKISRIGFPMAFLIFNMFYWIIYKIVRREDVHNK
Outline: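 [3H]Strychnine displacement; IC50 obtained by nonlinear curve fitting to a Langmuir isotherm.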

[2] = biological target: T1, Glycine receptor subunit alpha-1; assay: Inhibitory concentration required to inhibit [3H]strychnine binding to […] of rat spinal cord membranes.
Mus musculus [3] = species: Mus musculus; assay: Change in input resistance of cultured spinal cord neurons produced at a dose 1 mM+100 uM strychnine; type: functional
Mus musculus [4] = species: Mus musculus; assay: Change in input resistance of cultured spinal cord neurons produced at a dose 100 uM; type: functional
Mus musculus [5] = species: Mus musculus; assay: Change in input resistance of cultured spinal cord neurons produced at a dose 100 uM+100 uM tetrodotoxin; type: functional
Mus musculus [6] = species: Mus musculus; assay: Change in input resistance of cultured spinal cord neurons produced at a dose 1 mM; type: functional
Mus musculus [7] = species: Mus musculus; assay: Change in input resistance of cultured spinal cord neurons produced at a dose 1 mM+100 uM tetrodotoxin; type: functional
Mus musculus [8] = species: Mus musculus; assay: Change in input resistance of cultured spinal cord neurons produced at a dose 1 mM+100 uM bicuculline+3 uMtetrodotoxin; type: functional
Mus musculus [9] = species: Mus musculus; assay: Change in input resistance of cultured spinal cord neurons produced at a dose 100 uM+100 uM bicuculline+3 uM tetrodotoxin; type: functional
Mus musculus [10] = species: Mus musculus; assay: Change in input resistance of cultured spinal cord neurons produced at a dose 100 uM tetrodotoxin; type: functional
[11] = Ability to displace [3H]strychnine-sensitive glycine receptor binding to rat spinal cord membranes; at 100 uM

In the case of O=C(O)[C@@H]1CCCN1 (stereo in doubt; 8) [PROLINE], the IC50 [1] is reported as 17.2 µM.

In the case of NCCC(=O)O [BETA-ALANINE], the IC50 [2] is reported as 11.6 µM.

O=C(O)C1CCN1 (stereo not given) showed an IC50 [1] of 399 µM.

In the case of O=C(O)[C@@H]1CCCN1 (stereo in doubt) [PROLINE], the IC50 [1] is reported as 414 µM.

Compound O=C(O)C1CNC1 has an IC50 [1] of 23.7 µM, an Activity (Mus musculus [3]) of 37.7% and an Activity (Mus musculus [4]) of 9.4%. It also gave an Activity (Mus musculus [5]) of 10.7%, an Activity (Mus musculus [6]) of 83.1% and an Activity (Mus musculus [7]) of 71.7%.

Compound C[C@H](N)C(=O)O [ALANINE] has an IC50 [1] of 198 µM.

Work on O=C(O)C1C=CCN1 (stereo not given) yielded an IC50 [1] of 242 µM.

C[C@@H](N)C(=O)O [D-ALANINE] showed an IC50 [2] of 90.9 µM.

With O=C(O)C1CCNCC1 [ISONIPECOTIC ACID] the IC50 [1] was 94.1 µM, the Activity (Mus musculus [8]) was 0.1% and the Activity (Mus musculus [4]) was 19.2%. It also gave an Activity (Mus musculus [9]) of 3% and an Activity (Mus musculus [6]) of 73.6%.

With O=C(O)C1=CCNC1 the IC50 [1] was 7.9 µM, the Activity (Mus musculus [3]) was 4.7% and the Activity (Mus musculus [4]) was 22.7%. The Activity (Mus musculus [10]) was 5.1%, the Activity (Mus musculus [6]) was 60.4% and the Activity (Mus musculus [7]) was 37.2%.

O=C(O)c1cc[nH]c1 gave an inhibition [11] of 46%.

— ChEMBL document CHEMBL1126139 (J Med Chem, 1992)
